# “And” between values parts separate entries of the source, which are not always exact repeats. Identical values can stand only once. The source made the active and inactive calls.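 How the source made its calls, unless noted: active means viability loss from added drug above about 55%, and viability with drug at most 40%, in both replicates (limit read from the data, passing the limit was not always enough); inconclusive means both conditions met in only one replicate; inactive means neither replicate meets both conditions.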
# What was measured:
# [1] = SK-BR-3 cell growth inhibitors, pilot screen, 24 h, human (AID 572;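 active means viability at or below 10% of carrier control in both of two separate runs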;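 further: compound exposure lasted between 18 and 24 h rather than exactly 24 h; 100% = carrier-treated control wells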); conditions: SK-BR-3 viability, CellTiter-Glo luminescence, at 10 µM, stronger effect = lower value
# [2] = HUVEC growth inhibition – cell-based, human, primary screen (AID 575;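 active means viability at or below 30% in both replicate assays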;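 further: 100% = median of untreated cell wells with 0.1% DMSO on each plate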); conditions: HUVEC proliferation, CellTiter-Glo luminescence, 72 h; at 10 µM; stronger effect = lower value
# In short: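 Test system: primary human umbilical vein endothelial cells; medium: endothelial basal medium with 2% FBS plus growth supplements; dosing: 10 µM compound only; times: 72 h treatment at 37 °C; signal: CTG luminescence; read-out: % viability relative to median vehicle-well signal on each plate; control set: vehicle and MePR control wells; plate: 384-well, collagen-coated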
# [3] = growth inhibitors of H69AR lung tumor, primary screen, human, duplicate replicates (AID 580;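 active means viability at or under a set limit in both replicates, limit being median viability minus 3 SD, cut at about 48% in these data, passing the limit was not always enough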;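 further: 100% = mean luminescence of untreated wells and 0% = no signal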); conditions: H69AR lung tumor cells viability, ATP luminescence, 72 h; at 10 µM; stronger effect = lower value
# [4] = reversal of MRP1-mediated doxorubicin resistance, pilot screen, H69AR cells, doxorubicin co-treatment (AID 601); conditions: CellTiter-Glo, 72 h, at 10 µM; for differential viability (reversal): stronger effect = higher value
# [5] = 384-well plate pilot, post-Golgi transport modulator project, inhibition of yeast transport mutant growth (AID 636; in the data active means inhibition above about 31%); conditions: absorbance 615 nm, about 18 h, stronger effect = higher value
# [6] = growth suppression of yeast trafficking mutant, preliminary HTS, modulators of trafficking downstream of Golgi apparatus project, 1536-format plate, OD 615 nm (AID 637; in the data active means inhibition above about 30%); conditions: yeast transport mutant growth, absorbance 615 nm, 18 h; stronger effect = higher value
# [7] = H69AR cells + 2 uM doxorubicin, measured here: viability with 2 uM doxorubicin, stronger effect = lower value
# [8] = H69AR cells, compound alone cytotoxicity
Compound,viability [1],viability [2],viability [3],differential viability (reversal) ([4]; H69AR cells + 2 uM doxorubicin),"viability [4, 7]","viability [4, 8]",inhibition [5],inhibition [6]
CCCS(=O)(=O)N1CCCC(C(=O)NC(C)c2ccc3c(c2)OCCO3)C1 (stereo unspecified),79% (inactive),71.3% (inactive),93.9% (inactive),6.12% (inactive),87.8%,93.9%,-2.34% (inactive),0.49% (inactive)
C[C@H](CCC(=O)O)[C@H]1CC[C@H]2[C@@H]3C(=O)C[C@@H]4CC(=O)CC[C@]4(C)[C@H]3CC(=O)[C@]12C,128% (inactive),88.9% (inactive),96% (inactive),-6.55% (inactive),102%,96%,0.65% (inactive),-0.83% (inactive)
CN(C(=O)C1CCCO1)c1nnc(-c2ccncc2)s1 (stereo unspecified),81% (inactive),111% (inactive),100% (inactive),7.37% (inactive),92.7%,100%,-3.24% (inactive),-1.82% (inactive)
Cc1cc(C)c(NC(=O)CSc2nnc(-c3ccncc3)n2Cc2ccco2)c(C)c1,91% (inactive),109% (inactive),97.4% (inactive),3.25% (inactive),94.2%,97.4%,-2.7% (inactive),-4.73% (inactive)
COCc1[nH]nc2c1C(c1cc(OC)c(O)c(OC)c1)C(C#N)=C(N)O2 (stereo unspecified),98% (inactive),102% (inactive),93% (inactive),-2% (inactive),95%,93%,-10.3% (inactive),4.03% (inactive)
CCOC(=O)C1=C(N)OC2=C(C(=O)CC(C)(C)C2)C1c1ccco1 (stereo unspecified),90% (inactive),97.3% (inactive),87.8% (inactive),3.79% (inactive),84%,87.8%,1.04% (inactive),3.28% (inactive)
CCCN(CC1CC1)C(=O)Nc1ccccc1C,94% (inactive),101% (inactive),104% (inactive),12.2% (inactive),92.2%,104%,-1.04% (inactive),-12.9% (inactive)
CCOC(=O)Cc1nnc(Nc2cccc(O)c2)c2ccccc12,98% (inactive),95.4% (inactive),106% (inactive),20.6% (inactive),85.8%,106%,-3.65% (inactive),0% (inactive)
Cc1ccc(C2C(C(=O)c3sc(C)nc3C)=C(O)C(=O)N2CCN(C)C)o1 (stereo unspecified),93% (inactive),114% (inactive),103% (inactive),3.58% (inactive),99.1%,103%,-3.65% (inactive),0% (inactive)
COCCCNCC(=O)Nc1ccc(OC(F)(F)F)cc1,102% (inactive),113% (inactive),98.5% (inactive),13% (inactive),85.5%,98.5%,-9.2% (inactive),-5.82% (inactive)
COc1ccccc1NC(=O)NC(N)=O,102% (inactive),87.7% (inactive),96.4% (inactive),1.88% (inactive),94.5%,96.4%,-5.89% (inactive),7.64% (inactive)
O=C(C1CCN(S(=O)(=O)c2cnc[nH]2)CC1)N1CCN(c2ncccn2)CC1,112% (inactive),111% (inactive),102% (inactive),19.5% (inactive),82.8%,102%,-5.33% (inactive),0% (inactive)
Cc1ccc2nc(-c3ccc(S(=O)(=O)N4CCOCC4)cc3)cn2c1,138% (inactive),108% (inactive),105% (inactive),6.21% (inactive),98.5%,105%,-1.17% (inactive),-1.48% (inactive)
O=C(O)CCC(=O)NC1CCCCC1NC(=O)CCC(=O)O (stereo unspecified),104% (inactive),111% (inactive),99% (inactive),7.37% (inactive),91.6%,99%,-5.47% (inactive),0.73% (inactive)
CCOC(=O)Cc1csc(NC(=O)c2cccc(OC)c2)n1,75% (inactive),104% (inactive),103% (inactive),0.32% (inactive),102%,103%,-5.75% (inactive),-5.64% (inactive)
COc1cccc(N2CCN(Cc3nc(N)nc(Nc4ccccc4)n3)CC2)c1,119% (inactive),89.1% (inactive),75.5% (inactive),-14.5% (inactive),90%,75.5%,-3.77% (inactive),0.16% (inactive)
CCOC(=O)Cc1csc(NC(=O)CSc2nnc(C3CC3)n2C)n1,95% (inactive),107% (inactive),97.9% (inactive),6.36% (inactive),91.5%,97.9%,-5.81% (inactive),-3.82% (inactive)
Cc1cc(S(=O)(=O)N2CCN(c3ncccn3)CC2)ccc1-n1cnnn1,94% (inactive),120% (inactive),97.1% (inactive),3.36% (inactive),93.7%,97.1%,-2.8% (inactive),-0.73% (inactive)
Cc1ccc(-c2nn(-c3ccccc3)cc2/C=C(\C#N)c2cccc(C#N)c2)o1,71% (inactive),92% (inactive),71.6% (inactive),-1.65% (inactive),73.3%,71.6%,-9.32% (inactive),5.27% (inactive)
COC(=O)CNc1nc(C2CC2)nc2c1nnn2Cc1ccccc1Cl,89% (inactive),84.9% (inactive),94.7% (inactive),-2.29% (inactive),97%,94.7%,-9.04% (inactive),1.13% (inactive)
CC(C)C[C@H](NC(=O)Nc1cccc(C(F)(F)F)c1)C(=O)O,115% (inactive),98.1% (inactive),106% (inactive),14.6% (inactive),91.8%,106%,-4.25% (inactive),-0.81% (inactive)
N#CC1=C(N)N(c2ccccc2)C(c2ccccc2)C1(C#N)C#N (stereo unspecified),84.5% (inactive),81.6% (inactive),80.1% (inactive),1.28% (inactive),78.8%,80.1%,-6.27% (inactive),-0.97% (inactive)
Brc1c(NC2=NCCN2)ccc2nccnc12,105% (inactive),106% (inactive),95% (inactive),-7.09% (inactive),102%,95%,-0.39% (inactive),15.3% (inactive)
COC(=O)C1=C(C)NC(C)=C(C(=O)OC)C1C(=O)OC1CCCCC1=O (stereo unspecified),89% (inactive),105% (inactive),97.3% (inactive),3.25% (inactive),94%,97.3%,-4.46% (inactive),-0.49% (inactive)

Compound,viability [1],viability [2],viability [3],differential viability (reversal) ([4]; H69AR cells + 2 uM doxorubicin),"viability [4, 7]","viability [4, 8]",inhibition [5],inhibition [6]
O=C(O)C1CCCCC1C(=O)Nc1ccccn1 (stereo unspecified),115% (inactive),93.9% (inactive),108% (inactive),8.84% (inactive),99.4%,108%,-4.52% (inactive),-4.73% (inactive)
COc1cc(S(=O)(=O)NC2CCCCC2C)ccc1Cl (stereo unspecified),83% (inactive),98.3% (inactive),92.4% (inactive),-3.38% (inactive),95.8%,92.4%,-7.81% (inactive),1.45% (inactive)
CCOc1nc(-c2ccncc2)nc2ccccc12,100% (inactive),93.7% (inactive),92.6% (inactive),0.47% (inactive),92.1%,92.6%,-7.4% (inactive),9.35% (inactive)
CC1CCCc2sc3nc(NCc4ccco4)n4ncnc4c3c21 (stereo unspecified),104% (inactive),79.2% (inactive),83.3% (inactive),-1.71% (inactive),85%,83.3%,-3.97% (inactive),20.3% (inactive)
Cc1ccc2nc(C(F)(F)F)c(C#N)c(N)c2c1,50% (inactive),78.9% (inactive),71.3% (inactive),-43.8% (inactive),115%,71.3%,-4.38% (inactive),6.55% (inactive)
O=C(CSc1nc2ccccc2[nH]1)N1CCCCC1,106% (inactive),102% (inactive),92.9% (inactive),8.96% (inactive),83.9%,92.9%,-6.44% (inactive),5.09% (inactive)
Cc1ccc(Cn2nnnc2CN2CCC(O)(c3ccccc3F)CC2)cc1,62% (inactive),92.6% (inactive),83.1% (inactive),-2.32% (inactive),85.4%,83.1%,-8.36% (inactive),-0.65% (inactive)
COc1cccc(S(=O)(=O)Nc2ccc(C(=O)N3CCN(C(=O)c4ccco4)CC3)cc2)c1,85% (inactive),104% (inactive),86.3% (inactive),14.7% (inactive),71.5%,86.3%,-2.19% (inactive),-0.97% (inactive)
CC(C)(C)NC(=O)C(Cc1ccccc1)NS(=O)(=O)c1cccc2nsnc12 (stereo unspecified),87% (inactive),105% (inactive),87.8% (inactive),-7.5% (inactive),95.3%,87.8%,-9.86% (inactive),-1.09% (inactive)
NS(=O)(=O)c1ccc(CCNC(=O)c2cccnc2)cc1,126% (inactive),92.3% (inactive),97.2% (inactive),3.81% (inactive),93.4%,97.2%,-4.46% (inactive),-0.91% (inactive)
Cc1ccc(Cl)c(Nc2ccccc2C(=O)O)c1Cl,135% (inactive),47.9% (inactive),91.3% (inactive),-6.54% (inactive),97.9%,91.3%,-0.78% (inactive),4.67% (inactive)
CC1(C)CC(=O)C(CC(=O)NC(=O)NCc2ccccc2)=C(O)C1,114% (inactive),81.9% (inactive),105% (inactive),9.89% (inactive),94.7%,105%,-4.52% (inactive),-10% (inactive)
Cc1cccc(NC(=O)CCCCCN2C(=O)c3ccccc3C2=O)n1,92% (inactive),105% (inactive),105% (inactive),2.47% (inactive),102%,105%,-7.12% (inactive),5.45% (inactive)
CCOc1nc(NCCC2=CCCCC2)nc(N2CCOCC2)n1,102% (inactive),95.8% (inactive),96.7% (inactive),14.6% (inactive),82.1%,96.7%,-3.33% (inactive),1.64% (inactive)
COCCCNC(=O)C1CCN(C(=O)Nc2ccc(Cl)cc2)CC1,131% (inactive),92.2% (inactive),99% (inactive),11.6% (inactive),87.4%,99%,-1.04% (inactive),1.15% (inactive)
CSc1c(C#N)c(N)c(C#N)c2c1COC(C)(C)C2,94% (inactive),90.1% (inactive),88% (inactive),-1.11% (inactive),89.1%,88%,-11.1% (inactive),2.1% (inactive)
O=c1c2[nH]c3ccc(Cl)cc3c2ncn1Cc1ccccn1,94% (inactive),107% (inactive),101% (inactive),13.4% (inactive),87.9%,101%,-3.33% (inactive),-3.27% (inactive)
CCN(CC)CC(=O)Nc1c(C)cccc1C,101% (inactive) and 123% (inactive),97.3% (inactive) and 96.1% (inactive),107% (inactive) and 101% (inactive),15.8% (inactive) and 10.7% (inactive),91.2% and 90%,107% and 101%,-3.38% (inactive),-3.67% (inactive) and 1.67% (inactive)
CCCNC(=O)C1CN(S(=O)(=O)c2ccccc2)CCN1S(=O)(=O)c1ccccc1 (stereo unspecified),103% (inactive),108% (inactive),99.2% (inactive),9.82% (inactive),89.4%,99.2%,4.42% (inactive),3.77% (inactive)
Cc1cc(NC(=O)c2cnn3c(C(F)F)cc(C4CC4)nc23)no1,131% (inactive),79.6% (inactive),82.4% (inactive),-12.8% (inactive),95.1%,82.4%,-1.43% (inactive),3.11% (inactive)
CCC1(C(=O)OC)NC(c2cccc(F)c2)C2C(=O)N(C)C(=O)C21 (stereo unspecified),91% (inactive),96.1% (inactive),88.3% (inactive),-1.59% (inactive),89.8%,88.3%,-6.08% (inactive),0.73% (inactive)
CCOC(=O)N1CCN(C(=O)COc2cc(=O)n(C)c3ccccc23)CC1,98% (inactive),98.2% (inactive),98.2% (inactive),16.7% (inactive),81.5%,98.2%,0.91% (inactive),15.9% (inactive)
CCn1nnnc1SCC(=O)N1c2ccccc2CCc2ccccc21,86% (inactive),99.1% (inactive),86.7% (inactive),-5.9% (inactive),92.6%,86.7%,-9.07% (inactive),-0.18% (inactive)
